Converted amounts (≈) assume the structure as drawn. The source made the active and inactive calls. The rule behind the calls is not given here.
Legend:
Acinetobacter baumannii = assay: Antibacterial activity against Acinetobacter baumannii BAA 1605 assessed as bacterial growth inhibition incubated for 16 to 18 hrs by CLSI based antibiotic susceptibility testing method; assay type: functional, organism-based; details: time 16-18 hrs
How it was run: (§1)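 Broth microdilution in cation-adjusted Mueller-Hinton broth. Compounds were tested at […], with levofloxacin as reference and medium-only controls. Plates were incubated at 37 °C for 16-18 h. MIC was the lowest concentration with no visible growth; three independent determinations, each in duplicate.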

Staphylococcus aureus [1] = assay: Antibacterial activity against methicillin/ceftriaxone/meropenem-resistant Staphylococcus aureus NRS10192 clinical isolate assessed as bacterial growth inhibition incubated for 16 to 18 hrs by CLSI based antibiotic susceptibility testing method; assay type: functional; details: time 16-18 hrs; how it was run: as §1
Staphylococcus aureus [2] = assay: Antibacterial activity against Staphylococcus aureus ATCC 29213 assessed as bacterial growth inhibition incubated for 16 to 18 hrs by CLSI based antibiotic susceptibility testing method; assay type: functional; details: time 16-18 hrs; how it was run: as §1
Staphylococcus aureus [3] = assay: Antibacterial activity against methicillin/ceftriaxone/meropenem-resistant Staphylococcus aureus NRS10191 clinical isolate assessed as bacterial growth inhibition incubated for 16 to 18 hrs by CLSI based antibiotic susceptibility testing method; assay type: functional; details: time 16-18 hrs; how it was run: as §1
[4] = test system: Mycobacterium tuberculosis; assay: Antimycobacterial activity against Mycobacterium tuberculosis H37Rv ATCC 27294 assessed as bacterial growth inhibition incubated for 7 days by resazurin dye based broth microdilution method; assay type: functional; details: H37Rv ATCC 27294, 168 h, time 7 day
How it was run: (§2)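 Broth microdilution in Middlebrook 7H9 with 10% ADC-Tween-80 (0.2% glycerol, 0.05% Tween-80), inoculum ~10⁶ cfu/mL. Compounds came from 10 mg/mL DMSO stocks and were tested as two-fold serial dilutions at 37 °C, 7 days for M. tuberculosis H37Rv and 72 h for NTM. Growth was read visually with PrestoBlue resazurin dye; MIC was the lowest concentration preventing growth. Triplicate determinations, each in duplicate.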

Klebsiella pneumoniae = assay: Antibacterial activity against Klebsiella pneumoniae BAA 1705 assessed as bacterial growth inhibition incubated for 16 to 18 hrs by CLSI based antibiotic susceptibility testing method; assay type: functional, organism-based; details: time 16-18 hrs; how it was run: as §1
Staphylococcus aureus [5] = assay: Antibacterial activity against methicillin-sensitive Staphylococcus aureus ATCC 29213 clinical isolate assessed as bacterial growth inhibition incubated for 16 to 18 hrs by CLSI based antibiotic susceptibility testing method; assay type: functional; details: time 16-18 hrs; how it was run: as §1
Mycobacteroides chelonae = assay: Antimycobacterial activity against Mycobacteroides chelonae ATCC 35752 assessed as bacterial growth inhibition incubated for 72 hrs by resazurin dye based broth microdilution method; assay type: functional, organism-based; how it was run: as §2
Staphylococcus aureus [6] = assay: Antibacterial activity against methicillin/ceftriaxone/meropenem/gentamycin/linezolid-resistant Staphylococcus aureus NRS10100 clinical isolate assessed as bacterial growth inhibition incubated for 16 to 18 hrs by CLSI based antibiotic susceptibility testing method; assay type: functional; details: time 16-18 hrs; how it was run: as §1
Staphylococcus aureus [7] = assay: Bactericidal activity against Staphylococcus aureus ATCC 29213 assessed as reduction in remnant bacterial cells measured for 24 hrs by time-kill assay; assay type: functional, organism-based
How it was run: (§3)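 Time-kill assay: S. aureus ATCC 29213 at ~10⁶ cfu/mL in MHB, exposed to 1X and 10X MIC at 37 °C, in triplicate. Samples taken at 0, 1, 6 and 24 h were serially diluted in PBS and plated on TSA for 18-20 h at 37 °C. Surviving cfu/mL were counted against untreated controls.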

Staphylococcus aureus [8] = assay: Antibacterial activity against methicillin/ceftriaxone/meropenem-resistant Staphylococcus aureus NRS10198 clinical isolate assessed as bacterial growth inhibition incubated for 16 to 18 hrs by CLSI based antibiotic susceptibility testing method; assay type: functional; details: time 16-18 hrs; how it was run: as §1
Escherichia coli = assay: Antibacterial activity against Escherichia coli ATCC 25922 assessed as bacterial growth inhibition incubated for 16 to 18 hrs by CLSI based antibiotic susceptibility testing method; assay type: functional, organism-based; details: time 16-18 hrs; how it was run: as §1
Staphylococcus aureus [9] = assay: Antibacterial activity against methicillin/ceftriaxone-resistant Staphylococcus aureus NRS10194 clinical isolate assessed as bacterial growth inhibition incubated for 16 to 18 hrs by CLSI based antibiotic susceptibility testing method; assay type: functional; details: time 16-18 hrs; how it was run: as §1
[10] = Selectivity index, ratio of CC50 for African green monkey Vero cells to MIC for Staphylococcus aureus ATCC 29213; assay type: toxicity, cell-based; details: read-out: Selectivity Index
Staphylococcus aureus [11] = assay: Bactericidal activity against Staphylococcus aureus ATCC 29213 assessed as reduction in remnant bacterial cells at 10 times MIC measured for 24 hrs by time-kill assay; assay type: functional; how it was run: as §3
Staphylococcus aureus [12] = assay: Antibacterial activity against methicillin/ceftriaxone/meropenem/gentamycin/linezolid-resistant Staphylococcus aureus NRS10119 clinical isolate assessed as bacterial growth inhibition incubated for 16 to 18 hrs by CLSI based antibiotic susceptibility testing method; assay type: functional; details: time 16-18 hrs; how it was run: as §1
Pseudomonas aeruginosa = assay: Antibacterial activity against Pseudomonas aeruginosa ATCC 27853 assessed as bacterial growth inhibition incubated for 16 to 18 hrs by CLSI based antibiotic susceptibility testing method; assay type: functional, organism-based; details: time 16-18 hrs; how it was run: as §1
[13] = test system: Mycolicibacterium fortuitum; assay: Antimycobacterial activity against Mycobacterium fortuitum ATCC 6841 assessed as bacterial growth inhibition incubated for 72 hrs by resazurin dye based broth microdilution method; assay type: functional, organism-based; how it was run: as §2
Staphylococcus aureus [14] = assay: Antibacterial activity against methicillin/ceftriaxone/meropenem-resistant Staphylococcus aureus NRS10186 clinical isolate assessed as bacterial growth inhibition incubated for 16 to 18 hrs by CLSI based antibiotic susceptibility testing method; assay type: functional; details: time 16-18 hrs; how it was run: as §1
Staphylococcus aureus [15] = assay: Antibacterial activity against methicillin/ceftriaxone/meropenem/vancomycin/teicoplanin-resistant Staphylococcus aureus VRS12 clinical isolate assessed as bacterial growth inhibition incubated for 16 to 18 hrs by CLSI based antibiotic susceptibility testing method; assay type: functional; details: time 16-18 hrs; how it was run: as §1
Staphylococcus aureus [16] = assay: Antibacterial activity against methicillin/ceftriaxone/meropenem-resistant Staphylococcus aureus NRS10193 clinical isolate assessed as bacterial growth inhibition incubated for 16 to 18 hrs by CLSI based antibiotic susceptibility testing method; assay type: functional; details: time 16-18 hrs; how it was run: as §1
Staphylococcus aureus [17] = assay: Antibacterial activity against methicillin/ceftriaxone/meropenem-resistant Staphylococcus aureus NRS10129 clinical isolate assessed as bacterial growth inhibition incubated for 16 to 18 hrs by CLSI based antibiotic susceptibility testing method; assay type: functional; details: time 16-18 hrs; how it was run: as §1
Staphylococcus aureus [18] = assay: Antibacterial activity against methicillin/ceftriaxone/meropenem/gentamycin/vancomycin/teicoplanin-resistant Staphylococcus aureus VRS1 clinical isolate assessed as bacterial growth inhibition incubated for 16 to 18 hrs by CLSI based antibiotic susceptibility testing method; assay type: functional; details: time 16-18 hrs; how it was run: as §1
[19] = Cytotoxicity against African green monkey Vero cells by MTT assay; assay type: toxicity, cell-based; details: chlorocebus sabaeus
How it was run: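 Vero cells were seeded at ~10³ per well at 37 °C, 5% CO2. After 24 h, compounds were added at 5-100 mg/L for 72 h. […] was added for 4 h, formazan was dissolved in DMSO and read at 540 nm. CC50 was taken as the lowest concentration reducing viability by 50%; doxorubicin was the positive control; triplicate.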

Staphylococcus aureus [20] = assay: Antibacterial activity against methicillin/ceftriaxone/meropenem/vancomycin/teicoplanin-resistant Staphylococcus aureus VRS4 clinical isolate assessed as bacterial growth inhibition incubated for 16 to 18 hrs by CLSI based antibiotic susceptibility testing method; assay type: functional; details: time 16-18 hrs; how it was run: as §1
[21] = test system: Mycobacteroides abscessus; assay: Antimycobacterial activity against Mycobacterium abscessus ATCC 19977 assessed as bacterial growth inhibition incubated for 72 hrs by resazurin dye based broth microdilution method; assay type: functional, organism-based; how it was run: as §2

| SMILES | growth inhibition (GI) (Acinetobacter baumannii) | MIC (Staphylococcus aureus [1]) [µg/mL] | MIC (Staphylococcus aureus [2]) [µg/mL] | MIC (Staphylococcus aureus [3]) [µg/mL] | MIC [4] [µg/mL] | growth inhibition (GI) (Klebsiella pneumoniae) | MIC (Staphylococcus aureus [5]) [µg/mL] | growth inhibition (GI) (Mycobacteroides chelonae) | MIC (Staphylococcus aureus [6]) [µg/mL] | Activity (Staphylococcus aureus [7]) | MIC (Staphylococcus aureus [8]) [µg/mL] | growth inhibition (GI) (Escherichia coli) | MIC (Staphylococcus aureus [9]) [µg/mL] | selectivity ratio [10] | Activity (Staphylococcus aureus [11]) [log10CFU/ml] | MIC (Staphylococcus aureus [12]) [µg/mL] | growth inhibition (GI) (Pseudomonas aeruginosa) | growth inhibition (GI) [13] | MIC (Staphylococcus aureus [14]) [µg/mL] | MIC (Staphylococcus aureus [15]) [µg/mL] | other results |
| --- | --- | --- | --- | --- | --- | --- | --- | --- | --- | --- | --- | --- | --- | --- | --- | --- | --- | --- | --- | --- | --- |
| O=C1c2cccc3cccc(c23)C(=O)N1CCN1CCN(C(=S)NC2CCCC2)CC1 | inactive | 0.125 (≈ 0.286 µM) | 0.125 (≈ 0.286 µM) | 0.125 (≈ 0.286 µM) | 2 (≈ 4.58 µM) | inactive | 0.125 (≈ 0.286 µM) | inactive | 0.25 (≈ 0.573 µM) | Dose-Dependent Effect | 0.125 (≈ 0.286 µM) | inactive | 0.125 (≈ 0.286 µM) | > 160 | ~5 | 0.125 (≈ 0.286 µM) | inactive | inactive | 0.25 (≈ 0.573 µM) | 0.25 (≈ 0.573 µM) | MIC (Staphylococcus aureus [16]): 0.125 µg/mL (≈ 0.286 µM); MIC (Staphylococcus aureus [17]): 0.25 µg/mL (≈ 0.573 µM); MIC (Staphylococcus aureus [18]): 0.125 µg/mL (≈ 0.286 µM); CC50 [19]: > 20 µg/mL; MIC (Staphylococcus aureus [20]): 0.125 µg/mL (≈ 0.286 µM); growth inhibition (GI) [21]: inactive |
| O=C1c2cccc3cccc(c23)C(=O)N1CCN1CCN(C(=S)NC2CCCCCC2)CC1 | inactive | 0.5 (≈ 1.08 µM) | 0.25 (≈ 0.538 µM) | 1 (≈ 2.15 µM) | > 64 | inactive | 0.5 (≈ 1.08 µM) | inactive | 0.5 (≈ 1.08 µM) | Dose-Dependent Effect | 1 (≈ 2.15 µM) | inactive | 0.5 (≈ 1.08 µM) | > 80 | ~5 | 1 (≈ 2.15 µM) | inactive | inactive | 1 (≈ 2.15 µM) | 1 (≈ 2.15 µM) | MIC (Staphylococcus aureus [16]): 1 µg/mL (≈ 2.15 µM); MIC (Staphylococcus aureus [17]): 0.5 µg/mL (≈ 1.08 µM); MIC (Staphylococcus aureus [18]): 1 µg/mL (≈ 2.15 µM); CC50 [19]: > 20 µg/mL; MIC (Staphylococcus aureus [20]): 0.5 µg/mL (≈ 1.08 µM); growth inhibition (GI) [21]: inactive |

From ChEMBL document CHEMBL5385966, “Synthesis and biological evaluation of new naphthalimide-thiourea derivatives as potent antimicrobial agents active against multidrug-resistant Staphylococcus aureus and Mycobacterium tuberculosis” (RSC Med Chem, 2024)
